Results from publication PMC12673082 (Nature Communications, 2025).
In brackets after ≈: the same amount, converted by molar mass.

Legend:
[1] = molecular target: T1, mP2X7 (Mus musculus, UniProt Q9Z1M0); test: Whole-cell patch clamp, ATP-evoked current, transfected HEK293; format: cell-based; conditions: HEK293, read-out: inhibition rate
T1 sequence (Q9Z1M0 1-595): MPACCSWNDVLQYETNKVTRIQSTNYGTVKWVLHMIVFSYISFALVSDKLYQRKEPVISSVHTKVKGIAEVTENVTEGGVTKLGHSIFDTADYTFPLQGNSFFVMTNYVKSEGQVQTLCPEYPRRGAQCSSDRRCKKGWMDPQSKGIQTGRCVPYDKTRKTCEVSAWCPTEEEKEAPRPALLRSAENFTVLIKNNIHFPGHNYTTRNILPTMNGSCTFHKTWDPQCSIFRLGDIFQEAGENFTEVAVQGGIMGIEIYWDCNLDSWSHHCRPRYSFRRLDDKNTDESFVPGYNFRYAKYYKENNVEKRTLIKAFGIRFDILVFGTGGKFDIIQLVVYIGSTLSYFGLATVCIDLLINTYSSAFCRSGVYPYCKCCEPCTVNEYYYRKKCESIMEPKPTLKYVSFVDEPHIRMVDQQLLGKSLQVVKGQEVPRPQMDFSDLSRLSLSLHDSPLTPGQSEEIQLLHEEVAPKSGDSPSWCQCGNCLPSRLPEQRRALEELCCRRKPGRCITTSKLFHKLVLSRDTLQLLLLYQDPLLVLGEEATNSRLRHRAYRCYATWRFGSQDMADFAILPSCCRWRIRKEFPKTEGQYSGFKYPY

[2] = molecular target: T2, rP2X7 (Rattus norvegicus, UniProt Q64663); test: as above; format: cell-based; conditions: HEK293, read-out: inhibition rate
T2 sequence (Q64663 1-595): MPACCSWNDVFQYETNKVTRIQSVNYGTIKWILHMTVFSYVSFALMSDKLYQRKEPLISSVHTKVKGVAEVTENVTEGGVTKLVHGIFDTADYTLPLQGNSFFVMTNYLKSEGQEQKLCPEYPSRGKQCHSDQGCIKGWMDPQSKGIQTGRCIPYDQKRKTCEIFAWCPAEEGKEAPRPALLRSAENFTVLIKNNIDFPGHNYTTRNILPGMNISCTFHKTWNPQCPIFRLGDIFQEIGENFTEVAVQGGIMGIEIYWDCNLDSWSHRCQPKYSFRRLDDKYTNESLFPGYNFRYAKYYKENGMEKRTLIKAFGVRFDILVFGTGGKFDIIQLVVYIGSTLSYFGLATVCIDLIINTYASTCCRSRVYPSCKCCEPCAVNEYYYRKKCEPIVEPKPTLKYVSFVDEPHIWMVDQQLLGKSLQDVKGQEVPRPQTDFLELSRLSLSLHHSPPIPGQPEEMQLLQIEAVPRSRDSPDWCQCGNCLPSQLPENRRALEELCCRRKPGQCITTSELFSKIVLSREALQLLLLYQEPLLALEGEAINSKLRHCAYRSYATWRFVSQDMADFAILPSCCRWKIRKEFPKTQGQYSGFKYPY

[3] = molecular target: hP2X2 (Homo sapiens, UniProt Q9UBL9); test: as above; format: cell-based; conditions: HEK293, read-out: inhibition rate
[4] = molecular target: mP2X7 Y108F/A312V (Mus musculus, UniProt Q9Z1M0, A312V/Y108F); test: Whole-cell patch clamp, mP2X7 mutant; format: cell-based; conditions: 1 μM
[5] = system: pdP2X7 F103W; test: Whole-cell patch clamp, pdP2X7 mutant; format: cell-based, giant panda; conditions: pd7F103W, 30 μM
[6] = system: pdP2X7 Y295A; test: Whole-cell patch clamp, pdP2X7 mutant; format: cell-based, giant panda; conditions: pd7Y295A, 30 μM
[7] = system: pdP2X7 K297R; test: Whole-cell patch clamp, pdP2X7 mutant; format: cell-based, giant panda; conditions: pd7K297R, 30 μM
[8] = system: pdP2X7 Y298A; test: Whole-cell patch clamp, pdP2X7 mutant; format: cell-based, giant panda; conditions: pd7Y298A, 30 μM
[9] = system: P2rx7+/+ mice; test: Murine full-thickness wound infection model; format: in vivo, mouse; conditions: 7.5 mg/ml, 50 μL s.c. twice daily, 7 days, vs control solvent
Summary of the method: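 WT C57BL/6J mice (8–10 weeks) were anesthetized, their backs shaved and iodine-disinfected, and a 6 mm punch wound made. 20 μL S. aureus (1×10^7 CFU/ml, saline-washed) was applied to the wound. After 24 h of infection, mice were randomized to test compound (7.5 mg/ml, 50 μL) or vehicle (20% sulfobutylether-β-cyclodextrin in saline), given s.c. around the wound twice daily for 7 days. Wound area was imaged daily and quantified. Data are mean ± SEM.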

[10] = Maximal soluble concentration in recording solution; format: physicochemical
[11] = molecular target: pdP2X7 F88A (Ailuropoda melanoleuca, UniProt G1M6C4, F89A); conditions: pd7 F88A, 10 μM
[12] = molecular target: pdP2X7 F95A (Ailuropoda melanoleuca, UniProt G1M6C4, F96A); conditions: pd7 F95A, 10 μM
[13] = molecular target: pdP2X7 P96G (Ailuropoda melanoleuca, UniProt G1M6C4, P97G); conditions: pd7 P96G, 10 μM
[14] = molecular target: pdP2X7 F103A (Ailuropoda melanoleuca, UniProt G1M6C4, F104A); conditions: pd7 F103A, 10 μM
[15] = molecular target: pdP2X7 Y298F (Ailuropoda melanoleuca, UniProt G1M6C4, Y299F); conditions: pd7 Y298F, 10 μM
Sequence of pdP2X7 Y298F (G1M6C4 2-606 Y299F): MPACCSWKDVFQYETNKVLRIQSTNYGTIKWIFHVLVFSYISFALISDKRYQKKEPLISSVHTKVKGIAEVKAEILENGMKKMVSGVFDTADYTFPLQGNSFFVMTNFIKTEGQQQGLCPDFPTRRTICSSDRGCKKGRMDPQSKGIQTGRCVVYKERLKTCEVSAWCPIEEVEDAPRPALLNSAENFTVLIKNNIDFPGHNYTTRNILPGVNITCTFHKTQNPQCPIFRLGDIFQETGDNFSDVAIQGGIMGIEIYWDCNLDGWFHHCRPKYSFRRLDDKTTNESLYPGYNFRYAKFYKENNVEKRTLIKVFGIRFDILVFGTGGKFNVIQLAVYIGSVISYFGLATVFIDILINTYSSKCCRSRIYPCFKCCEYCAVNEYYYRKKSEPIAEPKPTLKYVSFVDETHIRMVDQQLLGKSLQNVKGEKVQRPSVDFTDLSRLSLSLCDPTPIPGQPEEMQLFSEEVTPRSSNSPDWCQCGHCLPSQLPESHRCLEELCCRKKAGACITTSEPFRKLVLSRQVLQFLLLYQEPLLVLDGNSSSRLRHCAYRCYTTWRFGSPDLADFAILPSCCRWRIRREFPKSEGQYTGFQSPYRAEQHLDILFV

Sequence of pdP2X7 P96G (G1M6C4 2-595 P97G): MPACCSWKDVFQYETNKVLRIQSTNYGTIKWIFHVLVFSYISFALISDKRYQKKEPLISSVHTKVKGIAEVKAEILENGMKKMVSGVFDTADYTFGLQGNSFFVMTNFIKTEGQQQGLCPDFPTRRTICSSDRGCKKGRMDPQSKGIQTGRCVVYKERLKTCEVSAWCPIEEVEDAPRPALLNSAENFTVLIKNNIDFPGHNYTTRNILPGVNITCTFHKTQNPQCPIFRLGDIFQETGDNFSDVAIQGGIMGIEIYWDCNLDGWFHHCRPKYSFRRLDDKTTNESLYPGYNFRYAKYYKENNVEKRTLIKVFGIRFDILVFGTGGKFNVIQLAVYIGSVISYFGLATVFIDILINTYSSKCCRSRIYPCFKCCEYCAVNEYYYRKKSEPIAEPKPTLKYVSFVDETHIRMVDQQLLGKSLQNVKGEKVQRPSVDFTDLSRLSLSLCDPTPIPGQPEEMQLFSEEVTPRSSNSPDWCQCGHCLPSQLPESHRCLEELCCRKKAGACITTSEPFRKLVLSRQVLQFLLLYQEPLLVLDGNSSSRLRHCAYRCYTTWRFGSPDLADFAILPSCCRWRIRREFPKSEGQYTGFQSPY
Sequence of pdP2X7 F88A (G1M6C4 2-595 F89A): as the sequence (G1M6C4 2-595 P97G) above, with F88A, G96P counted along it
Sequence of pdP2X7 F103A (G1M6C4 2-595 F104A): as the sequence (G1M6C4 2-595 P97G) above, with G96P, F103A counted along it
Sequence of hP2X2 (Q9UBL9 whole entry): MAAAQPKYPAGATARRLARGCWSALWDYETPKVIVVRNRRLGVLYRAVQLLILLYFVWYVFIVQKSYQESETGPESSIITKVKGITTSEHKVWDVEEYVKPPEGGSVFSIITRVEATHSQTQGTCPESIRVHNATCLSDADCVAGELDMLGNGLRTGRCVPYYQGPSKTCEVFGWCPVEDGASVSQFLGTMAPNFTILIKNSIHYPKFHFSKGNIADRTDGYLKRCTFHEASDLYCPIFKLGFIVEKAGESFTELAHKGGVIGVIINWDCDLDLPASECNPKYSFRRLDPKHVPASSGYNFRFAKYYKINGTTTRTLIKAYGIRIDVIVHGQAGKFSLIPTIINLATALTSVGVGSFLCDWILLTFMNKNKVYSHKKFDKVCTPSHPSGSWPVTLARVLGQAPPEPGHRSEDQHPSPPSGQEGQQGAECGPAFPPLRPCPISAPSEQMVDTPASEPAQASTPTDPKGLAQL
Sequence of mP2X7 Y108F/A312V (Q9Z1M0 whole entry Y108F/A312V): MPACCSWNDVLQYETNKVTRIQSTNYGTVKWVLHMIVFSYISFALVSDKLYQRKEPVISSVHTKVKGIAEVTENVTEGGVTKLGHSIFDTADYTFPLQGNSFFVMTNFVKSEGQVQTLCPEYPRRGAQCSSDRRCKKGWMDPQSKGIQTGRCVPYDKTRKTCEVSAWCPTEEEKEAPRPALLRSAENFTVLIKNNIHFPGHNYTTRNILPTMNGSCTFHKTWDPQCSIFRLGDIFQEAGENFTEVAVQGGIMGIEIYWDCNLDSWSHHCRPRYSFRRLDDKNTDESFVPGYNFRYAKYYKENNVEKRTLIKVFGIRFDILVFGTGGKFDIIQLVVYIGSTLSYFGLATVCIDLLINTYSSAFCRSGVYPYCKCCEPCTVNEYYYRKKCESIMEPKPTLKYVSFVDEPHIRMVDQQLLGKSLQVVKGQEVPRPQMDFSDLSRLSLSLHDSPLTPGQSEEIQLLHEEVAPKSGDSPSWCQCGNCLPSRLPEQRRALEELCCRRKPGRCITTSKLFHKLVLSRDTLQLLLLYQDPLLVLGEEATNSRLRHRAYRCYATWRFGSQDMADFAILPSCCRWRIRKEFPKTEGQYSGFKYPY
Sequence of pdP2X7 F95A (G1M6C4 2-595 F96A): as the sequence (G1M6C4 2-595 P97G) above, with F95A, G96P counted along it

With `C=CC[C@@H]1c2ccc(OC)c(OC)c2CN2CCc3cc4c(cc3[C@H]12)OCO4` [PSFL1191, (13R,13aS)-13-allyl-9,10-dimethoxy-5,8,13,13a-tetrahydro-6H-1,3dioxolo[4,5-g]isoquinolino[3,2-a]isoquinoline] the inhibition at 30 µM [1] was 13.3 ± 3.04%, the inhibition at 30 µM [2] was 4.94 ± 1.43% and the inhibition at 30 µM [3] was 3.09 ± 7.46%. For the same compound, the “fold increase of inhibition compared to m7WT” value [4] was roughly 26 fold, the inhibition rate [5] was no more than 50% and the inhibition rate [6] was no more than 50%. The inhibition rate [7] was no more than 50%, the inhibition rate [8] was no more than 50% and the “wound healing (wound area)” value [9] was “did not influence the wound healing rate”. The solubility [10] was 30 µM (≈ 11.4 µg/mL), the “inhibitory effect on ATP (1 mM)-induced activation (inhibition ratio)” value (from here on “inhibitory effect on ATP … (inhibition ratio)”) [11] was “significantly attenuated” and the “inhibitory effect on ATP … (inhibition ratio)” value [12] was “did not”. The “inhibitory effect on ATP … (inhibition ratio)” value [13] was “significantly attenuated”, the “inhibitory effect on ATP … (inhibition ratio)” value [14] was “significantly attenuated” and the “inhibitory effect on ATP … (inhibition ratio)” value [15] was “significantly attenuated”.
